Reference: ChEMBL document CHEMBL3853307, “Anti-inflammatory Effect of Methyl Gallate on Experimental Arthritis: Inhibition of Neutrophil Recruitment, Production of Inflammatory Mediators, and Activation of Macrophages” (J Nat Prod, 2016)
Activity calls are given as the source filed them. No cut-off for these calls is given here.

Assays:
Mus musculus [1] = assay: Antiinflammatory activity in zymosan-induced C57BL/6 mouse pleurisy model assessed as reduction in protein extravasation in thoracic cavity at 10 to 50 mg/kg, po administered 1 hr prior to zymosan challenge measured after 4 hrs; assay type: functional, organism-based
Procedure, shortened: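 Oral pretreatment 1 h before intrathoracic zymosan (100 μg/cavity in 100 μL saline). Cavities washed at 4 h with 1 mL PBS/10 mM EDTA. Total leukocytes counted on a particle counter, differentials from May-Grünwald-Giemsa cytospins (×10^6/cavity). Supernatant after 400g 10 min assayed for total protein by Bradford.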

Mus musculus [2] = assay: Antiinflammatory activity in C57BL/6 mouse assessed as inhibition of zymosan-induced mononuclear cells migration in articular cavity at 7 mg/kg, po administered 1 hr prior to zymosan challenge measured at 6 to 24 hrs; assay type: functional, organism-based
Procedure, shortened: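 Male C57BL/6 mice, fasted overnight, dosed orally (vehicle saline/water, 200 μL) or i.p. 1 h before zymosan (500 μg in 25 μL saline, i.a., left knee). Knee swelling measured as change in transverse diameter from basal by digital caliper (mm). Synovial washes (PBS/EDTA) counted on a particle counter; differentials from May-Grünwald-Giemsa cytospins, cells ×10^5/cavity. Sampled at 6 and/or 24 h; seven mice/group.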

COC(=O)c1cc(O)c(O)c(O)c1 [GALLIC ACID METHYL ESTER]
Activity (Mus musculus [1]): Active | inhibition (Mus musculus [2]): Active
